From ChEMBL document CHEMBL1147788, “Design, synthesis, and preliminary biological evaluation of 2,3-dihydro-3-hydroxymethyl-1,4-benzoxazine derivatives” (2006)
The source made the active and inactive calls. The rule behind the calls is not given here.

Tests used:
A549 [1] = test: Antiproliferative activity against human A549 cell line at 400 uM after 24 hrs by MTT assay; format: functional, cell-based
Summary of the method: (§1)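 A549 cells grown in medium with or without compound at 50–400 µM for 24 and 48 h; viability read by MTT assay and expressed as percent of vehicle (DMSO) control. Means ± SE of three independent experiments; significance tested against control.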

A549 [2] = test: Antiproliferative activity against human A549 cell line at 400 uM after 48 hrs by MTT assay; format: functional, cell-based; summary of the method: as §1
A549 [3] = test: Decrease in viability of human A549 cell line at 200 uM after 24 hrs relative to control by MTT assay; format: functional, cell-based; summary of the method: as §1
A549 [4] = test: Decrease in viability of human A549 cell line at 50 uM after 48 hrs relative to control by MTT assay; format: functional, cell-based; summary of the method: as §1
HUVEC [5] = test: Induction of HUVEC cell line apoptosis at 100 uM; format: functional, cell-based; settings: Homo sapiens
Summary of the method: (§2)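 HUVECs in MCDB131 with 10% fetal calf serum and […] bFGF, passages 10–20. Apoptosis induced by growth-factor deprivation. Cells cultured with or without compound at 25–200 µM for 24 and 48 h. Means ± SE of three independent experiments versus control.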

A549 [6] = test: Decrease in viability of human A549 cell line at 200 uM after 48 hrs relative to control by MTT assay; format: functional; summary of the method: as §1
HUVEC [7] = test: Induction of HUVEC cell line apoptosis at 200 uM; format: functional, cell-based; settings: Homo sapiens; summary of the method: as §2
HUVEC [8] = test: Induction of HUVEC cell line apoptosis at 25 uM; format: functional, cell-based; settings: Homo sapiens; summary of the method: as §2
HUVEC [9] = test: Induction of HUVEC cell line apoptosis at 50 uM; format: functional, cell-based; settings: Homo sapiens; summary of the method: as §2
HUVEC [10] = test: Inhibition of HUVEC cell line apoptosis at 200 uM; format: functional, cell-based; settings: Homo sapiens; summary of the method: as §2
HUVEC [11] = test: Inhibition of HUVEC cell line apoptosis at 50 uM; format: functional, cell-based; settings: Homo sapiens; summary of the method: as §2
A549 [12] = test: Antiproliferative activity against human A549 cell line by MTT assay; format: functional, cell-based; summary of the method: as §1
HUVEC [13] = test: Inhibition of HUVEC cell line apoptosis at 100 uM; format: functional, cell-based; settings: Homo sapiens; summary of the method: as §2
A549 [14] = test: Decrease in viability of human A549 cell line at 400 uM after 24 hrs relative to control by MTT assay; format: functional; summary of the method: as §1
A549 [15] = test: Decrease in viability of human A549 cell line at 400 uM after 48 hrs relative to control by MTT assay; format: functional; summary of the method: as §1
A549 [16] = test: Antiproliferative activity against human A549 cell line at 200 uM after 48 hrs by MTT assay; format: functional, cell-based; summary of the method: as §1

Compound | Activity (A549 [1]) | Activity (A549 [2]) | Activity (A549 [3]) | Activity (A549 [4]) | Activity (HUVEC [5]) | Activity (A549 [6]) | Activity (HUVEC [7]) | Activity (HUVEC [8]) | Activity (HUVEC [9]) | Activity (HUVEC [10]) | Activity (HUVEC [11]) | Activity (A549 [12]) | Activity (HUVEC [13]) | Activity (A549 [14]) [%] | Activity (A549 [15]) [%] | Activity (A549 [16])
OCC1COc2c(Cl)cc(Cl)cc2N1 (stereo unspecified) | Active | Active | Active | Active | Active | Active | Active | Active | Active | – | – | – | – | – | – | –
Nc1ccc2c(c1)NC(CO)CO2 (stereo unspecified) | – | – | – | – | – | – | – | – | – | Active | Active | inactive | Active | – | – | –
CC(C)(C)c1ccc2c(c1)NC(CO)CO2 (stereo unspecified) | – | – | – | – | Active | 72.6% | Active | Active | Active | – | – | – | – | 77.8 | 59.5 | –
OCC1COc2ccccc2N1 (stereo unspecified) | – | – | – | – | Active | – | Active | Active | Active | – | – | inactive | – | – | – | –
Cc1ccc2c(c1)NC(CO)CO2 (stereo unspecified) | – | – | – | – | Active | – | Active | Active | Active | – | – | inactive | – | – | – | –
OCC1COc2c(Cl)cccc2N1 (stereo unspecified) | – | – | – | – | Active | – | Active | Active | Active | – | – | inactive | – | – | – | –
OCC1COc2ccc(Cl)cc2N1 (stereo unspecified) | – | Active | – | – | Active | – | Active | Active | Active | – | – | – | – | – | – | Active
